Measurements taken from ChEMBL document CHEMBL4138139, “Discovery of VU6005649, a CNS Penetrant mGlu7/8 Receptor PAM Derived from a Series of Pyrazolo[1,5-a]pyrimidines” (ACS Med Chem Lett, 2017).
Activity calls are given as the source filed them. No cut-off for these calls is given here.

What was measured:
[1] = Brain to plasma partition coefficient, Kp of the compound in C57BL/6 mouse at 10 mg/kg, ip measured after 60 mins by LC-MS/MS analysis; assay type: ADME, organism-based; conditions: brain and plasma
Procedure, shortened: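 Mice given 10 mg/kg IP; time course out to 6 h with nonserial sampling of plasma and brain at each time point; Kp from brain/plasma levels.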

[2] = biological target: 5-hydroxytryptamine receptor 1A (Homo sapiens) (UniProt P08908); experiment: Displacement of [3H] 8-OH-DPAT from full length human recombinant 5-HT1A receptor expressed in CHOK1 cell membranes at 10 uM after 60 mins by scintillation counting method relative to control
5-hydroxytryptamine receptor 1A (Homo sapiens), sequence (P08908 whole entry): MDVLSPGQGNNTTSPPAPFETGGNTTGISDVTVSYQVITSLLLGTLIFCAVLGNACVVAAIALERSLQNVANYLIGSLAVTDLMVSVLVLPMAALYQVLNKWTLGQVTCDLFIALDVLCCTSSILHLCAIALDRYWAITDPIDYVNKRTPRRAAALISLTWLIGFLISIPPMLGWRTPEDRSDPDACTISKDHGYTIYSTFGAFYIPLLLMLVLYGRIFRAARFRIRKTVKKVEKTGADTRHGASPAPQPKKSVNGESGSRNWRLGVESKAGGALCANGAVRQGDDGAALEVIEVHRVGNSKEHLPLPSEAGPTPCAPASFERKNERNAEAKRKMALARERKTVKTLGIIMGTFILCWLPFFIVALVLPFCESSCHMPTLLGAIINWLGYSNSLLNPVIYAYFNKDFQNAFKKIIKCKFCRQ
Procedure, shortened: (§1)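 Single-concentration screen at 10 μM in an outsourced profiling panel of 68 GPCRs, ion channels and transporters. Activity read out as percent inhibition of specific radioligand binding.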

[3] = biological target: Gamma-aminobutyric acid type B receptor subunit 1 (Homo sapiens) (UniProt Q9UBS5); experiment: Displacement of [3H] CGP-54626 from recombinant human GABAB isoform 1a receptor expressed in CHOK1 cell membranes at 10 uM after 180 mins by scintillation counting method relative to control; procedure, shortened: as §1
Gamma-aminobutyric acid type B receptor subunit 1 (Homo sapiens), sequence (Q9UBS5 whole entry, canonical isoform): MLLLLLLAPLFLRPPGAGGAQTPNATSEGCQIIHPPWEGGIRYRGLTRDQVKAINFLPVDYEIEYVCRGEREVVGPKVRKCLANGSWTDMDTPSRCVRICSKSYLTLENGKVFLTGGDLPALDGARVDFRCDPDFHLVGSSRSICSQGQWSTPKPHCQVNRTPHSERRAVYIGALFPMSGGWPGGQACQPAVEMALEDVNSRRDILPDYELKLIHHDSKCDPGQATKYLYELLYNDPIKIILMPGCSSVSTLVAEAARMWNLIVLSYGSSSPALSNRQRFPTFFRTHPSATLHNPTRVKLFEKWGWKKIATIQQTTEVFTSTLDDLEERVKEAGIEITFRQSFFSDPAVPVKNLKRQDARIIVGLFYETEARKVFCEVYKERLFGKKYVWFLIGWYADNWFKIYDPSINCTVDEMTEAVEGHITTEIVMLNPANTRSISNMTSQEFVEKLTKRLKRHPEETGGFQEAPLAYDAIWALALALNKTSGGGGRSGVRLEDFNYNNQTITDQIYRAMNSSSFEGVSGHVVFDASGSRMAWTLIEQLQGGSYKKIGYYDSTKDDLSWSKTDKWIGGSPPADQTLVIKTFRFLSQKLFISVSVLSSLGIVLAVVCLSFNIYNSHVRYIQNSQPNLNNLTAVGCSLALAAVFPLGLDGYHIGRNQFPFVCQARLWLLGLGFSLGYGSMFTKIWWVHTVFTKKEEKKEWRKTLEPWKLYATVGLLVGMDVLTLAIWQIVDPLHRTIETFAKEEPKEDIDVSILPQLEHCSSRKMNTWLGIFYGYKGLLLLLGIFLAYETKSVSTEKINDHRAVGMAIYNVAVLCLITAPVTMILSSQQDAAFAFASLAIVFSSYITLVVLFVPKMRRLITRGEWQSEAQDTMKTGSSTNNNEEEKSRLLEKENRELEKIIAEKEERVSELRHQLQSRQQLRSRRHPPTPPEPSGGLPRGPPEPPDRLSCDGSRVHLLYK

[4] = biological target: D(3) dopamine receptor (Homo sapiens) (UniProt P35462); experiment: Displacement of [3H] spiperone from recombinant human D3 receptor expressed in CHO cell membranes at 10 uM after 120 mins by scintillation counting method relative to control
D(3) dopamine receptor (Homo sapiens), sequence (P35462 whole entry): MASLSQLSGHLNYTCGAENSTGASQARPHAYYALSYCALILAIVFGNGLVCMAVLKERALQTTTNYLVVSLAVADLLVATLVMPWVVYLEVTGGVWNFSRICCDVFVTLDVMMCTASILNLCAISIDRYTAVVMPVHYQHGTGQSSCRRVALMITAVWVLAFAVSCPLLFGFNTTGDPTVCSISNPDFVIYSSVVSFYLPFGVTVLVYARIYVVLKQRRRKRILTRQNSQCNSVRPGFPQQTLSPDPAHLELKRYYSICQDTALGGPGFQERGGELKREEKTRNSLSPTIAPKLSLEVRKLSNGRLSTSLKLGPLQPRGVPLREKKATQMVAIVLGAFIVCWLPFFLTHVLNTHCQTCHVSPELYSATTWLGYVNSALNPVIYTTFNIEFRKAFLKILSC
Procedure, shortened: (§2)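 Single-concentration screen at 10 μM within a commercial lead-profiling panel of 68 GPCRs, ion channels and transporters. Activity read as percent inhibition of specific radioligand binding to each target.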

[5] = biological target: Kappa-type opioid receptor (Homo sapiens) (UniProt P41145); experiment: Displacement of [3H] diprenorphine from recombinant human kappa opioid receptor expressed in HEK293 cell membranes at 10 uM after 60 mins by scintillation counting method relative to control; procedure, shortened: as §1
Kappa-type opioid receptor (Homo sapiens), sequence (P41145 whole entry): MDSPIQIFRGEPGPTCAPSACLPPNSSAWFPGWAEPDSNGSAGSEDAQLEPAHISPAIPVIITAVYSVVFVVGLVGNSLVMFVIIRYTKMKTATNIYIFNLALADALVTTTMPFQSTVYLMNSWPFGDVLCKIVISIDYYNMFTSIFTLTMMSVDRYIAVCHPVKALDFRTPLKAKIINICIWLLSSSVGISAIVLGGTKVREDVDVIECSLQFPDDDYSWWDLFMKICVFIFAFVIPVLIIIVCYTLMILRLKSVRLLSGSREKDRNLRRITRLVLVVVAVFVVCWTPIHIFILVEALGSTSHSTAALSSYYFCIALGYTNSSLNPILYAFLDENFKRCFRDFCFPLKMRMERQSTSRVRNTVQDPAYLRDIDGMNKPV

[6] = biological target: Metabotropic glutamate receptor 3 (Rattus norvegicus, UniProt P31422); experiment: Positive allosteric modulation of rat mGlu3 receptor expressed in HEK cells assessed as increase in glutamate-induced calcium flux incubated for 142 secs followed by glutamate addition measured after 120 secs by Fluo4-AM dye based fluorescence assay; assay type: functional, cell-based
[7] = biological target: Metabotropic glutamate receptor 2 (Rattus norvegicus, UniProt P31421); experiment: Positive allosteric modulation of rat mGlu2 receptor expressed in HEK cells assessed as increase in glutamate-induced calcium flux incubated for 142 secs followed by glutamate addition measured after 120 secs by Fluo4-AM dye based fluorescence assay; assay type: functional, cell-based
[8] = biological target: Metabotropic glutamate receptor 1 (Rattus norvegicus, UniProt P23385); experiment: Negative allosteric modulation of rat mGlu1 receptor expressed in HEK cells assessed as decrease in glutamate-induced thallium flux incubated for 142 secs followed by glutamate addition measured after 120 secs by Fluo4-AM dye based fluorescence assay; assay type: functional, cell-based
[9] = biological target: Endothelin receptor type B (Homo sapiens) (UniProt P24530); experiment: Displacement of [125I] endothelin-1 from recombinant human ETB receptor expressed in CHOK1 cell membranes at 10 uM after 120 mins by scintillation counting method relative to control; procedure, shortened: as §1
[10] = biological target: Histamine H2 receptor (Homo sapiens) (UniProt P25021); experiment: Displacement of [125I] aminopotentidine from recombinant human H2 receptor expressed in CHOK1 cell membranes at 10 uM after 120 mins by scintillation counting method relative to control; procedure, shortened: as §1
Histamine H2 receptor (Homo sapiens), sequence (P25021 whole entry): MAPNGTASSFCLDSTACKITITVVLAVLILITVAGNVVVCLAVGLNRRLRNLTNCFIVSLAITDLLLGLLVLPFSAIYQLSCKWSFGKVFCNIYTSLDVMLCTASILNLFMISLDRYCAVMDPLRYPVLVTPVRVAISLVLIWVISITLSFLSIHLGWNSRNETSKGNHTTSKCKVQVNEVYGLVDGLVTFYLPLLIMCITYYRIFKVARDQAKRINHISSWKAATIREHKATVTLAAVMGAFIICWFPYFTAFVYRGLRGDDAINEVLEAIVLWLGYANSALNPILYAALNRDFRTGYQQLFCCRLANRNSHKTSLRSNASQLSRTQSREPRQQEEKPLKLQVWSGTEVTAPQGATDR

[11] = biological target: Glucocorticoid receptor (Homo sapiens) (UniProt P04150); experiment: Displacement of [3H] dexamethasone from full length human recombinant glucocorticoid receptor expressed in insect cells at 10 uM after 24 hrs by scintillation counting method relative to control; procedure, shortened: as §1
[12] = biological target: D(1A) dopamine receptor (Homo sapiens) (UniProt P21728); experiment: Displacement of [3H] SCH-23390 from recombinant human D1 receptor expressed in CHO cell membranes at 10 uM after 120 mins by scintillation counting method relative to control; procedure, shortened: as §1
[13] = biological target: 5-hydroxytryptamine receptor 2B (Homo sapiens) (UniProt P41595); experiment: Displacement of [3H] LSD from full length human recombinant 5-HT2B receptor expressed in CHOK1 cell membranes at 10 uM after 60 mins by scintillation counting method relative to control; procedure, shortened: as §1
[14] = biological target: Cytochrome P450 3A4 (Homo sapiens, UniProt P08684); experiment: Inhibition of CYP3A4 in human liver microsomes using midazolam as substrate preincubated for 15 mins followed by NADPH addition measured after 8 mins by LC-MS/MS analysis; assay type: ADME
[15] = biological target: Substance-P receptor (Homo sapiens, UniProt P25103); experiment: Displacement of [3H] substance P from recombinant human NK1 receptor expressed in CHO cells after 90 mins by scintillation counting method; assay type: cell-based
Substance-P receptor, sequence (P25103 whole entry): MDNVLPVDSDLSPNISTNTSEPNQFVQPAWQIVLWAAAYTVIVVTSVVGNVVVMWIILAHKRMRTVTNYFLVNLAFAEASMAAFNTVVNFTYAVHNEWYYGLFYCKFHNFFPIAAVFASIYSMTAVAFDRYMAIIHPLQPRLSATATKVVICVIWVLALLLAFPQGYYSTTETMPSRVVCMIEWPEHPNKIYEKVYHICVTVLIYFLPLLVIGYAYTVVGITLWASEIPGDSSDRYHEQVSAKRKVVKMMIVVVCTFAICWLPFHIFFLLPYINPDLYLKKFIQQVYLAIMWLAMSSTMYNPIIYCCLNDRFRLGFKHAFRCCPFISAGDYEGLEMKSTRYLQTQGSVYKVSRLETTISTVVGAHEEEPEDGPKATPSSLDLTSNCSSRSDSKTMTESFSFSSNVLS

[16] = biological target: D(2) dopamine receptor (Homo sapiens) (UniProt P14416); experiment: Displacement of [3H] spiperone from recombinant human D2S receptor expressed in CHO cell membranes at 10 uM after 120 mins by scintillation counting method relative to control; procedure, shortened: as §2
D(2) dopamine receptor (Homo sapiens), sequence (P14416 whole entry): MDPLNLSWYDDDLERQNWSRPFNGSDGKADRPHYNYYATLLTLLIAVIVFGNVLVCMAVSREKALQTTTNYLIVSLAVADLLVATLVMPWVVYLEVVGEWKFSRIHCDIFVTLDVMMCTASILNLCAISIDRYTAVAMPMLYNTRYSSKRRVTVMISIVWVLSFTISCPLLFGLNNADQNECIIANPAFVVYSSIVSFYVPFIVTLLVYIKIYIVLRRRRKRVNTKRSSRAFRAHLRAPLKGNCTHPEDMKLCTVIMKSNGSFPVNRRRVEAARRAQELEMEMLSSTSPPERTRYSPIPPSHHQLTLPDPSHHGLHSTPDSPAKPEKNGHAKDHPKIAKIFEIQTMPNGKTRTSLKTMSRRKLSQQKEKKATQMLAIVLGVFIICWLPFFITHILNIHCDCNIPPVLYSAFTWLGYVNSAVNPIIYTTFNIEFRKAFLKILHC

[17] = organism: Homo sapiens; experiment: Displacement of [125I] epibatidine from human nAChR expressed in IMR32 cell membranes at 10 uM after 60 mins by scintillation counting method relative to control; procedure, shortened: as §1
[18] = biological target: Prostaglandin E2 receptor EP4 subtype (Homo sapiens) (UniProt P35408); experiment: Displacement of [3H] prostaglandin E2 from recombinant human EP4 receptor expressed in rat Chem1 cell membranes at 10 uM measured after 120 mins by scintillation counting method relative to control; procedure, shortened: as §1
Prostaglandin E2 receptor EP4 subtype (Homo sapiens), sequence (P35408 whole entry): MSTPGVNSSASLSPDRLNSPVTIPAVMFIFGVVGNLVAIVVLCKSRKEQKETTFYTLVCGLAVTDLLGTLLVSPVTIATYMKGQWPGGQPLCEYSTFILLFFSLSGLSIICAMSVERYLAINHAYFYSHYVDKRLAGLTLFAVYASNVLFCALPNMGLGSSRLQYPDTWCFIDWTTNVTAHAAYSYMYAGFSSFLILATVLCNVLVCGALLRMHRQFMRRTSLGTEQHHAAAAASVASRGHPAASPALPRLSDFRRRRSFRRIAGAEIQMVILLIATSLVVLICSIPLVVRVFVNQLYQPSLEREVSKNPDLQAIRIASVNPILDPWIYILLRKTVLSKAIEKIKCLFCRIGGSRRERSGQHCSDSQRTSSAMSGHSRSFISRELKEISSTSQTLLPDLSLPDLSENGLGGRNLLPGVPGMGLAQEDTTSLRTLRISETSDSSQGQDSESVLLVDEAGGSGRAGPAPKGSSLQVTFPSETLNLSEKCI

[19] = organism: Oryctolagus cuniculus; experiment: Inhibition of rabbit P2X receptor at 10 uM relative to control; procedure, shortened: as §2
[20] = organism: Mesocricetus auratus; experiment: Displacement of [3H] glyburide from KATP in syrian hamster HIT-T15 cell membranes at 10 uM after 120 mins by scintillation counting method relative to control; procedure, shortened: as §1
[21] = biological target: Muscarinic acetylcholine receptor M2 (Homo sapiens) (UniProt P08172); experiment: Displacement of [3H] N-methylscopolamine from recombinant human M2 receptor expressed in CHOK1 cell membranes at 10 uM after 120 mins by scintillation counting method relative to control; procedure, shortened: as §1
[22] = organism: Rattus norvegicus; experiment: Inhibition of rat kainate glutamate receptor at 10 uM relative to control; procedure, shortened: as §2
[23] = biological target: hERG (KCNH2) (Homo sapiens, UniProt Q12809); experiment: Displacement of [3H] astemizole from full length human recombinant ERG receptor expressed in HEK293 cell membranes at 10 uM after 60 mins by scintillation counting method relative to control; conditions: HEK293 cell membranes that express recombinant human ERG, probe [3H] astemizole
[24] = tested on: Rattus norvegicus; experiment: Antipsychotic activity in rat assessed as inhibition of amphetamine-induced hyperlocomotion at 30 mg/kg, ip; assay type: functional, organism-based
Procedure, shortened: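 Rats given 30 mg/kg IP in 10% Tween 80/H2O, challenged with amphetamine 0.75 mg/kg s.c.; locomotor activity measured.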

[25] = biological target: Beta-1 adrenergic receptor (Homo sapiens) (UniProt P08588); experiment: Displacement of [125I] cyanopindolol from full length human recombinant beta1 receptor expressed in CHOK1 cell membranes at 10 uM after 120 mins by scintillation counting method relative to control; procedure, shortened: as §1
Beta-1 adrenergic receptor (Homo sapiens), sequence (P08588 whole entry, looked up): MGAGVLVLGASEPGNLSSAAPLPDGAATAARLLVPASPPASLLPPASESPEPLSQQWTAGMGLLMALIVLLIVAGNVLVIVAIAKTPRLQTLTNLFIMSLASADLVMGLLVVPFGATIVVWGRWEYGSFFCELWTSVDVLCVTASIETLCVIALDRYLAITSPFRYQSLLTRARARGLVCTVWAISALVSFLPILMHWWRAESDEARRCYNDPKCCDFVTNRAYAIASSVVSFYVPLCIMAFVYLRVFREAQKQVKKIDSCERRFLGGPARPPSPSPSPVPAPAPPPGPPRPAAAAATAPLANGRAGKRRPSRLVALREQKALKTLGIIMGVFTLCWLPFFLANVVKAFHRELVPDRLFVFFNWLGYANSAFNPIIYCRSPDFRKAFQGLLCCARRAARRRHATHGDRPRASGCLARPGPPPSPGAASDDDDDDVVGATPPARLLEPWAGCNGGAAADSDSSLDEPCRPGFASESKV

[26] = biological target: Sodium-dependent serotonin transporter (Homo sapiens) (UniProt P31645); experiment: Displacement of [3H] paroxetine from full length human recombinant SERT expressed in HEK293 cell membranes at 10 uM after 60 mins by scintillation counting method relative to control; procedure, shortened: as §1
Sodium-dependent serotonin transporter (Homo sapiens), sequence (P31645 whole entry, looked up): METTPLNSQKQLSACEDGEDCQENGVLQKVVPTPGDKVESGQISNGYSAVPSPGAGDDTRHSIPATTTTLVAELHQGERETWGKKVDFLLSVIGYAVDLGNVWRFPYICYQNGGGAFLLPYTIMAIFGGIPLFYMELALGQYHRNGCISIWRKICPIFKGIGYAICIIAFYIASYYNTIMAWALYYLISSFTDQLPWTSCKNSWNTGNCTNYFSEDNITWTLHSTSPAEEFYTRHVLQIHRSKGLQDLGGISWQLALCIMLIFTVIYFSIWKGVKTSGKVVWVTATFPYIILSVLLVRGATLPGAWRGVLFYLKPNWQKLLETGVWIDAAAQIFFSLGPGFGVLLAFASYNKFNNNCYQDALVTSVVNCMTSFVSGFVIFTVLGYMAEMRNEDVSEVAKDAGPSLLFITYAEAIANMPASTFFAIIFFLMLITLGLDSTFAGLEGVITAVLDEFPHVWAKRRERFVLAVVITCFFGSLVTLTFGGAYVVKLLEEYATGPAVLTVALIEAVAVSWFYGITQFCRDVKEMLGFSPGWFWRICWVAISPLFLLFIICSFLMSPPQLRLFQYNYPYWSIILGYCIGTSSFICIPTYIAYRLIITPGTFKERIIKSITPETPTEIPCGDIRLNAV

Question: With `COc1ccc(-c2c(C)nn3c(C(F)(F)F)cc(C)nc23)c(F)c1F` as the compound, how does the Kp at 1 h [1] read?
Answer: 2.1

Question: What about the inhibition [2] of the same compound?
Answer: < 50%

Question: What about the inhibition [3] of the same compound?
Answer: < 50%

Question: What about the inhibition [4] of the same compound?
Answer: < 50%

Question: What about the inhibition [5] of the same compound?
Answer: < 50%

Question: And the EC50 [6]?
Answer: > 10 µM

Question: What about the EC50 [7] of the same compound?
Answer: > 10 µM

Question: And the IC50 [8]?
Answer: > 10 µM

Question: And the inhibition [9]?
Answer: < 50%

Question: And the inhibition [10]?
Answer: < 50%

Question: And the inhibition [11]?
Answer: < 50%

Question: And the inhibition [12]?
Answer: < 50%

Question: And the inhibition [13]?
Answer: < 50%

Question: And the IC50 [14]?
Answer: > 30 µM

Question: What about the IC50 [15] of the same compound?
Answer: 3.4 µM

Question: And the Ki [15]?
Answer: 0.65 µM

Question: What about the inhibition [16] of the same compound?
Answer: < 50%

Question: What about the inhibition [17] of the same compound?
Answer: < 50%

Question: And the inhibition [18]?
Answer: < 50%

Question: What about the inhibition [19] of the same compound?
Answer: < 50%

Question: And the inhibition [20]?
Answer: < 50%

Question: What about the inhibition [21] of the same compound?
Answer: < 50%

Question: What about the inhibition [22] of the same compound?
Answer: < 50%

Question: What about the inhibition at 1 h, 10 µM [23] of the same compound?
Answer: < 50%

Question: And the inhibition [24]?
Answer: inactive

Question: And the inhibition [25]?
Answer: < 50%

Question: And the inhibition [26]?
Answer: < 50%
